In PMC2882864 (Cancer research, 2010):

Columns and labels:
[1] = test system: H460 NSCLC cell line; assay: Annexin V/PI flow cytometry cell viability; type: cell-based; conditions: H460, increasing concentrations, 48 hours
[2] = test system: RPA foci / DNA-PKcs phosphorylation; assay: Etoposide-induced RPA foci and DNA-PKcs serine 2056 phosphorylation; type: cell-based; conditions: co-treatment with etoposide
[3] = test system: Xeroderma Pigmentosum Group A protein (XPA); assay: XPA DNA binding in an ELISA format; conditions: data not shown
[4] = test system: RPA in H460 cells; assay: Indirect immunofluorescence of RPA p34; type: cell-based; conditions: H460, 50 µM, 3 hours, versus vehicle
Procedure, shortened: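 H460 cells on chamber slides got test compound or vehicle for 3 h. They were fixed in 4% paraformaldehyde (25 °C, 3 min) and permeabilised in 0.2% Triton X-100 (2 min, 4 °C), then blocked in 15% FBS for 1 h. Staining: anti-RPA p34 (1:500, 1 h), Alexa Fluor-594 anti-mouse (1:300, 1 h), then 300 nM DAPI. Imaged by fluorescence microscopy; staining quantified by image analysis.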

[5] = test system: peripheral blood mononuclear cells (PBMCs); assay: Cytotoxicity in freshly isolated PBMCs; type: cell-based; conditions: freshly isolated non-cancerous cells, data not shown
[6] = test system: H460 cells; assay: Combination index analysis with cisplatin or etoposide; type: cell-based; conditions: H460, 48 hours, all fractions of cells affected
Procedure, shortened: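 H460 cells plated at 1 × 10⁴ cells/cm² for 24 h, then treated concurrently with increasing concentrations of cisplatin or etoposide plus test compound (DMSO stock) for 48 h. Adherent and non-adherent cells were collected and stained with annexin V-FITC/PI, then read by flow cytometry. The combination index was derived by Chou–Talalay analysis across fractions of cells affected.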

[7] = test system: H460 cells; assay: Cell cycle distribution; type: cell-based
Procedure, shortened: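 H460 cells arrested with 0.8 µg/mL nocodazole for 12 h, washed, then given vehicle or 100 µM test compound for 4, 8 or 12 h; asynchronous cells treated 3 h. 10 µM BrdU added for final 2 h (released) or final hour (asynchronous). Fixed in 70% EtOH; PI 1 µg/mL with RNaseA; DNA denatured in 2 M HCl; anti-BrdU then AlexaFluor 488 secondary; FL2-A (PI) and FL1 (BrdU) flow read-out.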

[8] = target: Human RPA (Homo sapiens, UniProt P27694); assay: EMSA of RPA binding to 5'-32P-labeled 34-base ssDNA; conditions: for inhibition of RPA DNA binding in vitro (in words): EMSA
Procedure, shortened: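 Purified human RPA (25 nM) with 25 nM 5'-32P-labelled 34-base DNA in 20 µL reactions; test compound dissolved in DMSO. Bound and free DNA were resolved by electrophoretic mobility shift.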

Chain of Human RPA (P27694 whole entry): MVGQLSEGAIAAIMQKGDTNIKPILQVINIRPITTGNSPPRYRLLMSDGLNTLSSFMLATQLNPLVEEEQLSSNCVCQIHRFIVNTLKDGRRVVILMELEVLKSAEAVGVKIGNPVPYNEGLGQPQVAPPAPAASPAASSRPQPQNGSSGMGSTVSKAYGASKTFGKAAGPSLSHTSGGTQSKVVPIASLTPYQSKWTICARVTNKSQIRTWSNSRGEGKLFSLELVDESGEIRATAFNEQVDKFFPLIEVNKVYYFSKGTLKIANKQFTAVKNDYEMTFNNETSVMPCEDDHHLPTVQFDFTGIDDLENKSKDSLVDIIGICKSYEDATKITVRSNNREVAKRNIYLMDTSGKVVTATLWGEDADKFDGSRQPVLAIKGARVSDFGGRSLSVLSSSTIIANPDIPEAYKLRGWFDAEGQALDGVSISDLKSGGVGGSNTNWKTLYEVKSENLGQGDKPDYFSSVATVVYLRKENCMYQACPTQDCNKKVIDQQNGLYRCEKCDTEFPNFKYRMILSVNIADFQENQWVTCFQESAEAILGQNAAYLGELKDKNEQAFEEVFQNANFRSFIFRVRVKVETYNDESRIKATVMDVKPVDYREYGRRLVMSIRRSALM
Chain of Human RPA (P15927 whole entry partner): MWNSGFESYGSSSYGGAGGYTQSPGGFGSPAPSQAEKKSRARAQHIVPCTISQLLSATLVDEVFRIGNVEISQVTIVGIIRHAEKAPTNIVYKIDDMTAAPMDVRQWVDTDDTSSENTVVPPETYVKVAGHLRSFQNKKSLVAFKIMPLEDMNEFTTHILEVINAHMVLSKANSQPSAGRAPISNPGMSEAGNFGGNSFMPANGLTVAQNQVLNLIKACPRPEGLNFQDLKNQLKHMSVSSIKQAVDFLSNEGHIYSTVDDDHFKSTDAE
Chain of Human RPA (P35244 whole entry partner): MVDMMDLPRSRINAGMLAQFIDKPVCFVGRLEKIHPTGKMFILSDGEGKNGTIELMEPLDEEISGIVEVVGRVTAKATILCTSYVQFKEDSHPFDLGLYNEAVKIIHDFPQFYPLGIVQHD

SMILES | PI staining (membrane integrity) [1] | annexin V staining (apoptosis) [1] | etoposide-induced RPA foci and DNA-PKcs phosphorylation on co-treatment [2] | effect on XPA binding [3] | intensity of RPA staining [4] | cytotoxic activity in PBMCs [5] | interaction with etoposide (combination index analysis) [6] | BrdU incorporation after release from nocodazole arrest ([7]; H460, 100 µM, 10 µM BrdU final 2 hours) | S-phase entry after release from nocodazole G2 arrest ([7]; H460, 100 µM, 12 hours post release) | BrdU incorporation in asynchronous cells ([7]; H460, 3 hours treatment, BrdU final hour) | cell cycle distribution ([7]; H460, 48 hours) | competition of RPA from pre-bound DNA ([8]; data not shown) | inhibition of RPA DNA binding in vitro (in words) [8]
CCOc1ccc2cc(C3CC(c4ccc(Br)cc4)=NN3C(=O)CCC(=O)O)c(Cl)nc2c1 (centres unmarked) [TDRL-505] | concentration dependent increase | Minimal annexin V staining | slight increase | no inhibitory activity was observed | decrease in the intensity of RPA staining | minimal cytotoxic activity | synergistic activity | no BrdU incorporation was observed | did not enter S-phase | small but distinct differences | increase in the proportion of cells in G1-phase | unable to compete RPA away from DNA | –
CCN(CC)c1ccc(C2CC(c3ccc(Br)cc3)=NN2C(=O)CCC(=O)O)cc1 (centres unmarked) [TDRL-518] | – | – | – | – | – | – | – | – | – | – | – | – | no inhibition
COc1ccc(-c2nn(-c3ccccc3)cc2C2CC(c3ccc(Br)cc3)=NN2C(=O)CCC(=O)O)cc1 (centres unmarked) [TDRL-523] | – | – | – | – | – | – | – | – | – | – | – | – | modest in vitro RPA inhibition
